Values after ≈ are worked out from the molar mass of the structure shown.
Key:
Vero = experiment: Cytotoxicity against African green monkey Vero cells assessed as growth inhibition after 48 hrs by MTT assay; format: ADME, cell-based; conditions: Chlorocebus sabaeus
[1] = tested on: Mycobacterium tuberculosis; experiment: Antitubercular activity against Mycobacterium tuberculosis H37Rv after 7 days by microplate alamar blue assay; format: functional; conditions: 168 h
Method in brief: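 Microplate alamar blue assay on M. tuberculosis H37Rv. The MIC is the lowest concentration that reduces fluorescence by ≥90% relative to the mean of replicate bacterium-only controls.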

[2] = Selectivity index, ratio of IC50 for African green monkey Vero cells to MIC for Mycobacterium tuberculosis H37Rv
[3] = Metabolic stability in CD1 mouse liver microsomes assessed as compound remaining at 0.1 uM in presence of NADPH after 30 mins by LC/MS method; format: ADME, microsome; conditions: read-out: Stability
[4] = Plasma elimination half life in Balb/c mouse at 100 mg/kg, po measured over 24 hrs by LC/TSQ quantum access mass spectrometric method; format: ADME, organism-based; conditions: read-out: beta t1/2 (converted)
HepG2 = experiment: Cytotoxicity against human HepG2 cells after 48 hrs by MTT assay; conditions: HepG2, 48 h
[5] = AUC (0 to infinity) in Balb/c mouse at 10 mg/kg, iv measured over 24 hrs by LC/TSQ quantum access mass spectrometric method; format: ADME, organism-based; set-up: dose 10 mg/kg, time infinity, route intravenous; conditions: in vivo
[6] = Plasma elimination half life in Balb/c mouse at 10 mg/kg, iv measured over 24 hrs by LC/TSQ quantum access mass spectrometric method; format: ADME, organism-based; conditions: read-out: beta t1/2 (converted)
[7] = MRT in Balb/c mouse at 100 mg/kg, po measured over 24 hrs by LC/TSQ quantum access mass spectrometric method; format: ADME, organism-based; conditions: in vivo
Liver [8] = experiment: Metabolic stability in human liver microsomes at 0.1 uM in absence of NADPH after 30 mins by LC/MS method; format: ADME, microsome; conditions: 0.5 h
[9] = Tmax in Balb/c mouse at 100 mg/kg, po measured over 24 hrs by LC/TSQ quantum access mass spectrometric method; format: ADME, organism-based; conditions: in vivo
[10] = AUC (0 to infinity) in Balb/c mouse at 100 mg/kg, po measured over 24 hrs by LC/TSQ quantum access mass spectrometric method; format: ADME, organism-based; set-up: dose 100 mg/kg, route oral, time infinity; conditions: in vivo
[11] = MRT in Balb/c mouse at 10 mg/kg, iv measured over 24 hrs by LC/TSQ quantum access mass spectrometric method; format: ADME, organism-based; conditions: in vivo
[12] = Cmax in Balb/c mouse at 10 mg/kg, iv measured over 24 hrs by LC/TSQ quantum access mass spectrometric method; format: ADME, organism-based; set-up: dose 10 mg/kg, route intravenous; conditions: in vivo
H9c2 = experiment: Inhibition of mitochondrial protein synthesis in rat H9c2 cells after 5 days by In-Cell ELISA; conditions: H9c2, 120 h
[13] = Tmax in Balb/c mouse at 10 mg/kg, iv measured over 24 hrs by LC/TSQ quantum access mass spectrometric method; format: ADME, organism-based; conditions: in vivo
[14] = Clearance in Balb/c mouse at 10 mg/kg, iv measured over 24 hrs by LC/TSQ quantum access mass spectrometric method; format: ADME, organism-based; conditions: in vivo
[15] = Oral bioavailability in Balb/c mouse at 100 mg/kg measured over 24 hrs by LC/TSQ quantum access mass spectrometric method; format: ADME, organism-based; conditions: in vivo
[16] = Metabolic stability in human liver microsomes assessed as compound remaining at 0.1 uM in presence of NADPH after 30 mins by LC/MS method; format: ADME, microsome; conditions: read-out: Stability
[17] = Cmax in Balb/c mouse at 100 mg/kg, po measured over 24 hrs by LC/TSQ quantum access mass spectrometric method; format: ADME, organism-based; set-up: dose 100 mg/kg, route oral; conditions: in vivo
Liver [18] = experiment: Metabolic stability in CD1 mouse liver microsomes at 0.1 uM in absence of NADPH after 30 mins by LC/MS method; format: ADME, microsome; conditions: 0.5 h
[19] = Elimination half life in CD1 mouse at 10 mg/kg, po measured over 24 hrs by HPLC/MS/MS method; format: ADME, organism-based; conditions: in vivo, read-out: beta t1/2

Structure (SMILES)	IC50 (Vero) [µg/mL]	MIC90 [1] [µg/mL]	selectivity ratio [2]	also measured
O=C(NC[C@@H]1OC(=O)N2c3cc(F)c(C4=CCN(CCO)CC4)cc3OC[C@@H]12)C1CCC1	> 64	1.1 (≈ 2.48 µM)	58	
O=C1O[C@@H](CNc2ccon2)[C@@H]2COc3cc(C4=CCN(CCO)CC4)c(F)cc3N12	> 64	0.98 (≈ 2.28 µM)	65	
CC(=O)NC[C@@H]1OC(=O)N2c3ccc(C4=CCN(CCO)CC4)cc3OC[C@@H]12	26.8 (≈ 69.1 µM)	2.65 (≈ 6.83 µM)	10	
COC(=O)NC[C@@H]1OC(=O)N2c3cc(F)c(C4=CCN(C(=O)CO)CC4)cc3OC[C@@H]12	> 64	0.999 (≈ 2.29 µM)	64	
O=C(CO)N1CC=C(c2cc3c(cc2F)N2C(=O)O[C@@H](Cn4ccnn4)[C@@H]2CO3)CC1		10.9 (≈ 25.4 µM)		
CC(=O)NC[C@@H]1OC(=O)N2c3cc(F)c(C4CCN(CCO)CC4)cc3OC[C@@H]12		14.6 (≈ 35.8 µM)		
O=C(CO)N1CC=C(c2cc3c(cc2F)N2C(=O)O[C@@H](COc4ccon4)[C@@H]2CO3)CC1		> 32		
O=C(NC[C@@H]1OC(=O)N2c3cc(F)c(C4=CCN(CCO)CC4)cc3OC[C@@H]12)C1CC1	> 64	0.473 (≈ 1.1 µM)	135	
CC(=O)NC[C@@H]1OC(=O)N2c3cc(F)c(C4=CCN(CCO)CC4)cc3OC[C@@H]12	> 64	0.578 (≈ 1.43 µM)	111	
CC(=O)NC[C@@H]1OC(=O)N2c3cc(F)c(C4=CCN(C(=O)CO)CC4)cc3OC[C@@H]12	> 64	0.391 (≈ 0.932 µM)		remaining at 0.5 h, 0.1 µM [3]: 102%; half-life [4]: 4.22 h; IC50 (HepG2): > 64 µg/mL; AUC(0-inf) [5]: 12000 ng·h/mL; half-life [6]: 8.23 h; MRT [7]: 4.12 h; Stability (Liver [8]): Stable; Tmax [9]: 2 h; AUC(0-inf) [10]: 122000 ng·h/mL; MRT [11]: 2.54 h; Cmax [12]: 11400 ng/mL; IC50 (H9c2): 9.19 µM; Tmax [13]: 1.8 min; clearance [14]: 13.9 mL/min/kg; bioavailability [15]: 102%; remaining at 0.5 h, 0.1 µM [16]: 103%; Cmax [17]: 30000 ng/mL; Stability (Liver [18]): Stable
O=C(NC[C@@H]1OC(=O)N2c3cc(F)c(C4=CCN(C(=O)CO)CC4)cc3OC[C@@H]12)C1CC1	> 64	1.87 (≈ 4.19 µM)	34	
CCC(=O)N1CC=C(c2cc3c(cc2F)N2C(=O)O[C@@H](CNC(C)=O)[C@@H]2CO3)CC1		6.36 (≈ 15.2 µM)		
O=C(CO)N1CC=C(c2cc3c(cc2F)N2C(=O)O[C@@H](CNc4ccon4)[C@@H]2CO3)CC1	> 64	1.04 (≈ 2.35 µM)	61	
COC(=O)NC[C@@H]1OC(=O)N2c3cc(F)c(C4=CCN(CCO)CC4)cc3OC[C@@H]12	57.4 (≈ 136 µM)	2.22 (≈ 5.27 µM)	26	
CC(=O)NC[C@@H]1OC(=O)N2c3cc(F)c(C4=CCN(C(=O)[C@@H](O)CO)CC4)cc3OC[C@@H]12	> 64	0.483 (≈ 1.07 µM)	133	
CC(=O)NC[C@@H]1OC(=O)N2c3cc(F)c(C4=CCN(C(=O)C5CCCC5)CC4)cc3OC[C@@H]12		7.94 (≈ 17.4 µM)		
O=C1O[C@@H](Cn2ccnn2)[C@@H]2COc3cc(C4=CCN(CCO)CC4)c(F)cc3N12		7.96 (≈ 19.2 µM)		
O=C(NC[C@@H]1OC(=O)N2c3cc(F)c(C4=CCN(C(=O)CO)CC4)cc3OC[C@@H]12)C1CCC1	> 64	1.68 (≈ 3.66 µM)	39	
CC(=O)NC[C@@H]1OC(=O)N2c3ccc(C4=CCN(C(=O)CO)CC4)cc3OC[C@@H]12	13.8 (≈ 34.3 µM)	0.725 (≈ 1.81 µM)	19	
CC(=O)NC[C@@H]1OC(=O)N2c3cc(F)c(C4=CCN(C(=O)CN)CC4)cc3OC[C@@H]12.Cl	> 64	0.732	87	
CC(=O)NC[C@@H]1OC(=O)N2c3cc(F)c(C4CCN(C(=O)CO)CC4)cc3OC[C@@H]12	> 64	3.81 (≈ 9.05 µM)	17	
O=C(CO)N1CC=C(c2cc3c(cc2F)N2C(=O)O[C@@H](CNC(=O)C(F)(F)F)[C@@H]2CO3)CC1	> 64	1.16 (≈ 2.45 µM)	55	
O=C1O[C@@H](CNC(=O)C(F)(F)F)[C@@H]2COc3cc(C4=CCN(CCO)CC4)c(F)cc3N12	> 64	1.92 (≈ 4.17 µM)	33	
CC(=O)NC[C@@H]1OC(=O)N2c3cc(F)c(C4=CCN(C(=O)[C@@H]5CCCN5)CC4)cc3OC[C@@H]12.Cl		7.12		
CC(=O)NC[C@@H]1OC(=O)N2c3cc(F)c(C4=CCN(C(=O)[C@@H]5CCCO5)CC4)cc3OC[C@@H]12		5.53 (≈ 12 µM)		
CC(=O)NC[C@@H]1OC(=O)N2c3cc(F)c(C4=CCN(C(=O)C5CC5)CC4)cc3OC[C@@H]12		6.4 (≈ 14.9 µM)		
NNC(=O)c1ccncc1 [ISONIAZID]		0.037 (≈ 0.27 µM)		
CC(=O)NC[C@H]1CN(c2ccc(N3CCOCC3)c(F)c2)C(=O)O1 [LINEZOLID]	> 64	0.304 (≈ 0.901 µM)	197	half-life [19]: < 1 h; IC50 (H9c2): 8.71 µM
O=C([C@@H](O)CO)N1CC=C(c2c(F)cc(N3C[C@H](COc4ccon4)OC3=O)cc2F)CC1 [POSIZOLID]	> 64	1.02 (≈ 2.2 µM)	62	
CO[C@H]1/C=C/O[C@@]2(C)Oc3c(C)c(O)c4c(O)c(c(/C=N/N5CCN(C)CC5)c(O)c4c3C2=O)NC(=O)/C(C)=C\C=C\[C@H](C)[C@H](O)[C@@H](C)[C@@H](O)[C@@H](C)[C@H](OC(C)=O)[C@@H]1C [RIFAMPIN]		0.057 (≈ 0.0693 µM)		

— ChEMBL document CHEMBL3997852, “Discovery of Fluorine-Containing Benzoxazinyl-oxazolidinones for the Treatment of Multidrug Resistant Tuberculosis” (ACS Med Chem Lett, 2017)
